Active and inactive are the calls of the source. No cut-off for these calls is given here.
What was measured:
A2780 [1] = test: Cell cycle arrest in cisplatin-sensitive human A2780 cells assessed as increase in DNA fragmentation after 48 hrs by DAPI-staining based assay; assay type: functional
Summary of the method: (§1)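 A2780 cells seeded in T25 flasks, 24 h at 37 °C, then exposed 48 h to vehicle or compound at several concentrations. 1 x 10⁶ cells/mL spun at 400 g for 5 min, resuspended in lysis buffer with DAPI, 5 min at 37 °C, then stabilization buffer added. DNA content read by image cytometry to give sub-G1, G0/G1, S and G2 fractions; mean ± s.e. mean, n = 2.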

A2780 [2] = test: Cell cycle arrest in cisplatin-sensitive human A2780 cells assessed as increase in accumulation at sub-G0/G1 phase at 5 to 10 uM after 48 hrs by DAPI-staining based assay; assay type: functional; summary of the method: as §1
A2780 [3] = test: Antiproliferative activity against cisplatin-sensitive human A2780 cells measured after 96 hrs by MTT assay; assay type: functional, cell-based; conditions: for IC50: A2780, 96 h
Summary of the method: (§2)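 Cells kept in DMEM or RPMI 1640 with 10% FBS and 5% penicillin-streptomycin at 37 °C, 5% CO2, seeded at 1 x 10⁴ cells/mL and left 24 h to adhere. Compounds or vehicle added over a concentration range for 96 h, then MTT 4 h; formazan dissolved in DMSO, absorbance read at 540 nm relative to control. IC50 given as mean ± SD of three independent experiments in duplicate.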

[4] = (§3) Antiproliferative activity against cisplatin-resistant human A2780/CP70 cells measured after 96 hrs by MTT assay; assay type: functional; conditions: A2780/CP70, 96 h; summary of the method: as §2
ARPE-19 = test: Cytotoxicity against human ARPE19 cells measured after 96 hrs by MTT assay; assay type: cell-based; conditions: ARPE-19, 96 h; summary of the method: as §2
[5] = Selectivity index, ratio of IC50 for human ARPE19 cells to IC50 for cisplatin-sensitive human A2780 cells; assay type: toxicity; conditions: ARPE19 cells versus cisplatin-sensitive A2780 cells, read-out: Ratio IC50
[6] = Selectivity index, ratio of IC50 for human ARPE19 cells to IC50 for cisplatin-resistant human A2780/CP70 cells; assay type: toxicity; conditions: ARPE19 cells versus cisplatin-resistant A2780/CP70 cells, read-out: Ratio IC50
A2780 [7] = test: Cell cycle arrest in cisplatin-sensitive human A2780 cells assessed as accumulation at G0/G1 phase at 5 to 10 uM after 48 hrs by DAPI-staining based assay; assay type: functional; summary of the method: as §1
A2780 [8] = test: Cell cycle arrest in cisplatin-sensitive human A2780 cells assessed as increase in accumulation at sub-G0/G1 phase at 10 to 60 uM after 48 hrs by DAPI-staining based assay; assay type: functional; summary of the method: as §1
A2780 [9] = test: Cell cycle arrest in cisplatin-sensitive human A2780 cells assessed as accumulation at G0/G1 phase at 10 to 60 uM after 48 hrs by DAPI-staining based assay; assay type: functional; summary of the method: as §1
Homo sapiens = species: Homo sapiens; test: as §3; assay type: functional; summary of the method: as §2

| IC50 (A2780 [3]) | SMILES | Activity (A2780 [1]) | Activity (A2780 [2]) | IC50 [4] | IC50 (ARPE-19) | selectivity ratio [5] | selectivity ratio [6] | Activity (A2780 [7]) | Activity (A2780 [8]) | Activity (A2780 [9]) | Activity (A2780 [3]) | Activity (Homo sapiens) |
| --- | --- | --- | --- | --- | --- | --- | --- | --- | --- | --- | --- | --- |
| 47.5 nM | CC1=C(CO[Si](C)(C)C(C)(C)C)C(=O)O[C@@H]([C@@H](C)[C@H]2CC[C@H]3[C@@H]4C[C@H]5O[C@]56[C@@H](O)C=CC(=O)[C@]6(C)[C@H]4CC[C@]23C)C1 | Dose-dependent effect | Active | > 100 nM | 12.4 nM | 0.3 | 0.1 | inactive |  |  |  |  |
| 17 nM | CC1=C(CO[Si](C)(C)C(C)(C)C)C(=O)O[C@@H]([C@@H](C)[C@H]2CC[C@H]3[C@@H]4C[C@H]5O[C@]56C(=O)C=CC(=O)[C@]6(C)[C@H]4CC[C@]23C)C1 | Dose-dependent effect |  | > 100 nM | 1660 nM | 97.7 | 11.3 |  | Active | inactive |  |  |
|  | CCCCCC[Si](CCCCCC)(CCCCCC)OCC1=C(C)C[C@H]([C@@H](C)[C@H]2CC[C@H]3[C@@H]4C[C@H]5O[C@]56C(=O)C=CC(=O)[C@]6(C)[C@H]4CC[C@]23C)OC1=O |  |  |  |  |  |  |  |  |  | inactive | inactive |
